Experimental data: ChEMBL document CHEMBL1124226, “Benzothiopyranoindazoles, a new class of chromophore modified anthracenedione anticancer agents. Synthesis and activity against murine leukemias” (J Med Chem, 1988); call rule not given here
pIC50: −log10 of the molar value.

Experiments:
P388 [1] = experiment: In vivo for the optimal dose for activity against P388 leukemia per injection; format: functional, Mus musculus
How it was run: (§1)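 P388 leukemia in mice, drug given ip on days 1-5 (Q01D×5, IP/IP, NCI testing protocol). Optimum response taken over doses, expressed as mg/kg per injection. Read-outs are %T/C survival and net log cell kill (Schabel method). Cured mice are included in the %T/C and net kill calculations.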

P388 [2] = experiment: Percentage T/C survival (treated vs control) against P388 leukemia (day 30 surv); format: functional, Mus musculus; how it was run: as §1
L1210 [3] = experiment: In vitro for its inhibitory activity against murine L1210 leukemia; Inactive; format: functional, cell-based, Mus musculus
P388 leukemia (mouse) = experiment: Net log value for P388 leukemia cell kill in mice was determined
Mus musculus [4] = experiment: The compound was evaluated in vivo for the optimal dose for activity against murine B-16 melanoma; format: functional
How it was run: (§2)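 Murine B-16 melanoma in vivo. Optimal dose given as mg/kg per injection. Response is % T/C survival, with day-60 survivors reported as number per group (of 10 or 6).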

L1210 [5] = experiment: In vitro for its inhibitory activity against murine L1210 leukemia; format: functional, cell-based; settings: Mus musculus
Mus musculus [6] = species: Mus musculus; experiment: % T/C survival against murine B-16 melanoma (day 60 surv); format: functional; how it was run: as §2
Mus musculus [7] = experiment: The compound was evaluated in vivo for the optimal dose for activity against of B-16 leukemia per injection; format: functional; settings: in the assay text read “B-16 melanoma” for “B-16 leukemia”; how it was run: as §2

Row | Compound | Dose (P388 [1]) [mg/kg] | T/C (P388 [2]) [%] | IC50 (L1210 [3]) | Net log cell kill (P388 leukemia (mouse)) | Dose (Mus musculus [4]) [mg/kg] | pIC50 (L1210 [5]) | T/C (Mus musculus [6]) [%] | Dose (Mus musculus [7]) [mg/kg]
1 | CCN(CC)CCn1nc2c3c(c(N)ccc31)Sc1c(OC)cccc1-2.Cl | 25 | 109 | Not Active | -1.5 | – | – | – | –
2 | CCN(CC)CCn1nc2c3c(c(NCCNCCO)ccc31)Sc1ccccc1-2.Cl.O | 12.5 | 280 | – | > 6.8 | 12 | 7.55 | 273 | –
3 | CCN(CC)CCn1nc2c3c(c(N)ccc31)Sc1cc(OC)ccc1-2.Cl.O | – | – | Not Active | – | – | – | – | –
4 | CCN(CC)CCn1nc2c3c(c(NCCN4CCOC4=O)ccc31)Sc1ccc(O)cc1-2.Cl.O | 12.5 | – | – | – | – | 8.37 | – | –
5 | CCN(CC)CCn1nc2c3c(c(NCCNCCO)ccc31)Sc1ccc(O)cc1-2.Cl.O | 1.5 | 200 | – | 4.5 | 1.5 | 8.32 | 183 | –
6 | CCN(CC)CCn1nc2c3c(c(NCCN)ccc31)S(=O)(=O)c1ccccc1-2.Cl.O | 100 | 159 | – | 1.8 | – | 5.92 | – | –
7 | CCN(CC)CCn1nc2c3c(c(NCCN4CCOC4=O)ccc31)Sc1ccc(OC)cc1-2.Cl.O | 100 | 220 | Not Active | 6 | – | – | – | –
8 | CCN(CC)CCn1nc2c3c(c(NCCNCCO)ccc31)Sc1ccc(OC)cc1-2.Cl | 25 | – | – | 3.2 | – | 6.70 | – | –
9 | CN(C)CCn1nc2c3c(c(N)ccc31)Sc1ccccc1-2.Cl.O | 12.5 | 165 | – | 1.8 | – | 7.20 | – | –
10 | Cl.Nc1ccc2c3c(nn2CCNCCO)-c2ccccc2Sc13.O | 25 | 188 | – | 4.3 | 25 | – | 259 | –
11 | CCN(CC)CCn1nc2c3c(c(NCCN)ccc31)Sc1ccc(OC)cc1-2.Cl.O | 12.5 | – | – | 3.9 | – | 6.68 | – | –
12 | CCN(CC)CCn1nc2c3c(c(NCCN)ccc31)Sc1ccc(O)cc1-2.Cl.O | 0.8 | 186 | – | – | – | 8.59 | – | –
13 | Cl.NCCn1nc2c3c(c(NCCNCCO)ccc31)Sc1ccccc1-2 | 12.5 | 233 | – | > 6.7 | – | 7.66 | – | –
14 | CCN(CC)CCn1nc2c3c(c(N)ccc31)Sc1ccc(OC)cc1-2.Cl | 50 | – | – | 1.4 | – | 5.82 | – | –
15 | CCN(CC)CCn1nc2c3c(c(N)ccc31)Sc1cccc(OC)c1-2 | – | – | – | – | – | 5.70 | – | –
16 | CCN(CC)CCn1nc2c3c(c(N)ccc31)Sc1ccc(O)cc1-2.Cl.O | 6.3 | – | – | > 6.7 | 1.8 | 7.96 | 264 | –
17 | CCN(CC)CCn1nc2c3c(c(N)ccc31)Sc1cccc(O)c1-2 | – | – | – | – | – | 7.21 | – | –
18 | CCN(CC)CCNc1ccc2c3c(nn2CCNCCO)-c2ccccc2Sc13.Cl.O | 25 | – | – | 0.5 | – | 6.62 | – | –
19 | O=C1OCCN1CCNc1ccc2c3c(nn2CCNCCO)-c2ccccc2Sc13 | – | – | – | – | – | 6.27 | – | –
20 | Cl.O.O=S1(=O)c2ccccc2-c2nn(CCNCCO)c3ccc(NCCNCCO)c1c23 | 200 | 168 | Not Active | 2.5 | – | – | – | –
21 | CN(C)CCCn1nc2c3c(c(N)ccc31)Sc1ccccc1-2.Cl.O | 100 | 197 | – | 4 | – | 5.70 | – | –
22 | CN(C)CCn1nc2c3c(c(NCCN)ccc31)Sc1ccccc1-2.Cl.O | 12.5 | 270 | – | > 6.7 | – | 7.82 | – | –
23 | CCN(CC)CCn1nc2c3c(c(NCCN)ccc31)Sc1cc(O)ccc1-2.Cl.O | 6.3 | 280 | – | – | 7.5 | 7.15 | 281 | –
24 | CCN(CC)CCn1nc2c3c(c(NCCN)ccc31)Sc1c(O)cccc1-2.Cl.O | 6.3 | 122 | Not Active | -0.9 | – | – | – | –
25 | CCN(CC)CCNc1ccc2c3c(nn2CCN(CC)CC)-c2ccccc2Sc13.Cl | 25 | – | – | 1.6 | – | 7.30 | – | –
26 | Cl.NCCn1nc2c3c(c(N)ccc31)Sc1ccccc1-2 | 12.5 | 181 | – | 3.1 | – | 7.00 | – | –

Row | Compound | Dose (P388 [1]) [mg/kg] | T/C (P388 [2]) [%] | IC50 (L1210 [3]) | Net log cell kill (P388 leukemia (mouse)) | Dose (Mus musculus [4]) [mg/kg] | pIC50 (L1210 [5]) | T/C (Mus musculus [6]) [%] | Dose (Mus musculus [7]) [mg/kg]
27 | CC(=O)OCCN(CCn1nc2c3c(c(N)ccc31)Sc1ccccc1-2)C(C)=O.Cl | 400 | 117 | Not Active | -1.3 | – | – | – | –
28 | CC(=O)NCCn1nc2c3c(c(N)ccc31)Sc1ccccc1-2.Cl | 100 | 100 | Not Active | -1.7 | – | – | – | –
29 | CCN(CC)CCn1nc2c3c(c(NCCCN)ccc31)Sc1ccccc1-2.Cl.O | 50 | 262 | – | > 6.6 | – | 6.59 | – | –
30 | CCN(CC)CCn1nc2c3c(c(NC(=O)CN)ccc31)Sc1cc(O)ccc1-2.Cl.O | 100 | 195 | – | – | – | 6.85 | – | –
31 | CCN(CC)CCn1nc2c3c(c(NC(=O)CN)ccc31)Sc1ccccc1-2.Cl.O | 20 | 184 | – | 2.4 | – | 7.82 | – | –
32 | CN(C)CCCn1nc2c3c(c(NCCN)ccc31)Sc1ccccc1-2.Cl.O | 12.5 | – | – | > 6.7 | – | 7.57 | – | –
33 | CCN(CC)CCn1nc2c3c(c(NCCN)ccc31)Sc1cc(OC)ccc1-2.Cl.O | 25 | 133 | Not Active | -0.4 | – | – | – | –
34 | CCN(CC)CCn1nc2c3c(c(N)ccc31)Sc1cc(O)ccc1-2 | – | – | – | – | – | 6.72 | – | –
35 | Br.CCN(CC)CCn1nc2c3c(c(NCCNCCO)ccc31)Sc1c(O)ccc(O)c1-2 | 50 | – | Not Active | 0.1 | – | – | – | –
36 | Br.CCN(CC)CCn1nc2c3c(c(NCCN)ccc31)Sc1cccc(O)c1-2 | 12.5 | 177 | – | 2.8 | – | 7.32 | – | –
37 | Br.Nc1ccc2c3c(nn2CCNCCO)-c2cc(O)ccc2Sc13 | 3.1 | 192 | – | 4.2 | – | 7.64 | – | –
38 | Br.CCN(CC)CCn1nc2c3c(c(NCCN)ccc31)Sc1ccccc1-2 | 12.5 | – | – | > 6.6 | – | 7.52 | 159 | 6.3
39 | CCN(CC)CCn1nc2c3c(c(Cl)ccc31)S(=O)(=O)c1ccccc1-2 | – | – | – | – | – | 5.66 | – | –
40 | CCN(CC)CCn1nc2c3c(c(NCCN4CCOC4=O)ccc31)Sc1ccccc1-2 | 100 | – | – | 6 | – | 6.09 | – | –
41 | CCN(CC)CCn1nc2c3c(c(N)ccc31)Sc1ccccc1-2 | 25 | – | – | 2.2 | 12 | 7.00 | 112 | –
42 | CCN(CC)CCn1nc2c3c(c(NCCN4C(=O)c5ccccc5C4=O)ccc31)Sc1c(OC)cccc1-2 | 12.5 | 107 | Not Active | -1.5 | – | – | – | –
43 | CCN(CC)CCn1nc2c3c(c(NC(=O)CNC(=O)OC(C)(C)C)ccc31)Sc1cc(OC)ccc1-2 | – | – | Not Active | – | – | – | – | –
44 | CCN(CC)CCn1nc2c3c(c(NCCNC(=O)OC(C)(C)C)ccc31)Sc1cccc(OC)c1-2 | – | – | Not Active | – | – | – | – | –
45 | CCN(CC)CCn1nc2c3c(c(Cl)ccc31)[S+]([O-])c1ccccc1-2 (stereo not given) | – | – | Not Active | – | – | – | – | –
46 | O=S1(=O)c2ccccc2-c2nn(CCNCCO)c3ccc(Cl)c1c23 | – | – | – | – | – | 6.04 | – | –
47 | CC(=O)NCCn1nc2c3c(c(NCCN4CCOC4=O)ccc31)Sc1ccccc1-2 | 12.5 | 100 | Not Active | -1.6 | – | – | – | –
48 | CCN(CC)CCn1nc2c3c(c(NCCNC(=O)OC(C)(C)C)ccc31)Sc1cc(OC)ccc1-2 | 6.3 | 93 | Not Active | – | – | – | – | –
49 | CCN(CC)CCNc1ccc2c3c(nn2CCN(CC)CC)-c2ccccc2S(=O)(=O)c13 | 12.5 | 101 | Not Active | -1.6 | – | – | – | –
50 | COc1cccc2c1C(=O)c1c(O)c3c(c(O)c1C2=O)C[C@@](O)(C(=O)CO)C[C@@H]3O[C@H]1C[C@H](N)[C@H](O)[C@H](C)O1 [DOXORUBICIN] | 2 | 232 | – | – | 1 | – | 434 | –
51 | O=C1c2c(O)ccc(O)c2C(=O)c2c(NCCNCCO)ccc(NCCNCCO)c21 [MITOXANTRONE] | 1.25 | 291 | – | – | 0.6 | – | 265 | –
